Experimental data reported in ChEMBL document CHEMBL3877296, “Design, synthesis, and biological evaluation of novel alkylsulfanyl-1,2,4-triazoles as cis-restricted combretastatin A-4 analogues” (Eur J Med Chem, 2017).

Key:
[1] = Cytotoxicity against human PC3 cells assessed as growth inhibition after 48 hrs by MTT assay; assay type: functional, cell-based; conditions: PC-3, 48 h
Outline: (§1)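 Cells were kept in DMEM with 10% FBS and seeded at 5000 cells/well, then attached for 24 h at 37 °C. Compounds came from 20 mM DMSO stocks, serially diluted in medium, with 0.1% DMSO as vehicle control. After 48 h at 37 °C, MTT (5 mg/mL) was added for 4 h, formazan dissolved in DMSO and A570 read. IC50 was fitted from % inhibition versus control, mean of three independent experiments.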

[2] = Cytotoxicity against human HT-29 cells assessed as growth inhibition after 48 hrs by MTT assay; assay type: functional, cell-based; conditions: HT-29, 48 h; outline: as §1
[3] = Cytotoxicity against human HCT116 cells assessed as growth inhibition after 48 hrs by MTT assay; assay type: functional, cell-based; conditions: HCT-116, 48 h; outline: as §1
[4] = Cytotoxicity against human HepG2 cells assessed as growth inhibition after 48 hrs by MTT assay; assay type: functional, cell-based; conditions: HepG2, 48 h; outline: as §1
[5] = Cell cycle arrest in human PC3 cells assessed as S phase accumulation at 12 uM after 12 hrs by propidium iodide staining based flow cytometry (reference value: 31.7%); assay type: functional; conditions: PC-3
Outline: (§2)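 PC-3 cells were grown overnight in dishes to about 70% confluence, then exposed to three compound concentrations. Cells were trypsinized, washed in PBS, fixed overnight in 75% ice-cold ethanol, RNase-treated at 37 °C for 30 min, and stained with propidium iodide. Phase percentages (sub-G1, G0/G1, S, G2/M) were read by flow cytometry against untreated cells.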

[6] = Cell cycle arrest in human PC3 cells assessed as S phase accumulation at 6 uM after 12 hrs by propidium iodide staining based flow cytometry (reference value: 31.7%); assay type: functional; conditions: PC-3; outline: as §2
[7] = Cell cycle arrest in human PC3 cells assessed as G2/M phase accumulation after 48 hrs by propidium iodide staining based flow cytometry; assay type: functional; conditions: PC-3; outline: as §2
[8] = Cell cycle arrest in human PC3 cells assessed as G0/G1 phase accumulation at 3 uM after 12 hrs by propidium iodide staining based flow cytometry (reference value: 51.58%); assay type: functional; conditions: PC-3; outline: as §2
[9] = Cell cycle arrest in human PC3 cells assessed as subG1 phase accumulation at 12 uM after 12 hrs by propidium iodide staining based flow cytometry (reference value: 0.29%); assay type: functional; conditions: PC-3; outline: as §2
[10] = Cell cycle arrest in human PC3 cells assessed as G2/M phase accumulation at 3 uM after 12 hrs by propidium iodide staining based flow cytometry (reference value: 15.81%); assay type: functional; conditions: PC-3; outline: as §2
[11] = Cell cycle arrest in human PC3 cells assessed as subG1 phase accumulation at 3 uM after 12 hrs by propidium iodide staining based flow cytometry (reference value: 0.29%); assay type: functional; conditions: PC-3; outline: as §2
[12] = Cell cycle arrest in human PC3 cells assessed as G2/M phase accumulation at 12 uM after 12 hrs by propidium iodide staining based flow cytometry (reference value: 15.81%); assay type: functional; conditions: PC-3; outline: as §2
[13] = Cell cycle arrest in human PC3 cells assessed as G0/G1 phase accumulation at 6 uM after 12 hrs by propidium iodide staining based flow cytometry (reference value: 51.58%); assay type: functional; conditions: PC-3; outline: as §2
Sus scrofa = species: Sus scrofa; assay: Inhibition of porcine brain tubulin polymerization at 10 uM in presence of GTP by spectrophotometric method relative to control
Outline: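 Tubulin was purified from pig brain microtubule protein by three temperature-driven assembly/disassembly cycles, then phosphocellulose chromatography. Polymerization ran in PEM buffer (100 mM PIPES, 1 mM MgCl2, 1 mM EGTA) with 1 mM GTP and 5% glycerol at 37 °C, followed by light scattering at 340 nm. Percent inhibition came from plateau absorbance, with a DMSO negative control and a CA-4 reference run the same day.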

[14] = Cell cycle arrest in human PC3 cells assessed as G0/G1 phase accumulation at 12 uM after 12 hrs by propidium iodide staining based flow cytometry (reference value: 51.58%); assay type: functional; conditions: PC-3; outline: as §2
[15] = Cell cycle arrest in human PC3 cells assessed as subG1 phase accumulation at 6 uM after 12 hrs by propidium iodide staining based flow cytometry (reference value: 0.29%); assay type: functional; conditions: PC-3; outline: as §2
[16] = Cell cycle arrest in human PC3 cells assessed as G2/M phase accumulation at 6 uM after 12 hrs by propidium iodide staining based flow cytometry (reference value: 15.81%); assay type: functional; conditions: PC-3; outline: as §2
[17] = Cell cycle arrest in human PC3 cells assessed as S phase accumulation at 3 uM after 12 hrs by propidium iodide staining based flow cytometry (reference value: 31.7%); assay type: functional; conditions: PC-3; outline: as §2

SMILES | IC50 [1] | IC50 [2] | IC50 [3] | IC50 [4] | inhibition (Sus scrofa) | further results
COc1cc(-c2nnc(SCC(=O)c3ccc(F)cc3)n2-c2ccc(N(C)C)cc2)cc(OC)c1OC | 42.3 µM | 78 µM | 31.1 µM | > 60 µM |  | 
COc1cc(-c2nnc(SCc3ccccc3)n2-c2ccc(N(C)C)cc2)cc(OC)c1OC | 55.8 µM | > 60 µM | 54 µM | > 60 µM |  | 
COc1ccc(-n2c(SCC(=O)Nc3ccc(Cl)cc3)nnc2-c2cc(OC)c(OC)c(OC)c2)cc1 | 6.29 µM | 58 µM | > 60 µM | > 60 µM | 31% | Activity [5]: 27.1%; Activity [6]: 31.7%; Activity [7]: Dose-dependent effect; Activity [8]: 48%; Activity [9]: 0.37%; Activity [10]: 20.1%; Activity [11]: 0.43%; Activity [12]: 34.8%; Activity [13]: 46%; Activity [14]: 37.8%; Activity [15]: 0.62%; Activity [16]: 24.2%; Activity [17]: 30.8%
COc1ccc(CSc2nnc(-c3cc(OC)c(OC)c(OC)c3)n2-c2ccc(N(C)C)cc2)cc1 | > 60 µM | > 60 µM | 1.15 µM | > 60 µM | 49% | 
COc1ccc(C(=O)CSc2nnc(-c3cc(OC)c(OC)c(OC)c3)n2-c2ccc(N(C)C)cc2)cc1O | > 100 µM | > 60 µM | > 100 µM | > 100 µM |  | 
CCSc1nnc(-c2cc(OC)c(OC)c(OC)c2)n1-c1ccc(N(C)C)cc1 | 46.2 µM | > 60 µM | > 60 µM | > 60 µM |  | 
COc1ccc(C(=O)CSc2nnc(-c3cc(OC)c(OC)c(OC)c3)n2-c2ccc(OC)cc2)cc1 | > 60 µM | > 60 µM | > 60 µM | 18.1 µM | 30% | 
COc1ccc(C(=O)CSc2nnc(-c3cc(OC)c(OC)c(OC)c3)n2-c2ccc(N(C)C)cc2)cc1 | 22 µM | 64 µM | > 60 µM | 18.8 µM | 38% | 
COc1cc(-c2nnc(SCC(=O)c3ccccc3)n2-c2ccc(N(C)C)cc2)cc(OC)c1OC | 38.6 µM | 45.1 µM | 42.5 µM | 18.9 µM | 16% | 
COc1ccc(-n2c(S)nnc2-c2cc(OC)c(OC)c(OC)c2)cc1 | > 60 µM | > 60 µM | > 60 µM | 57.5 µM |  | 
COc1cc(-c2nnc(SCc3ccc(C)cc3)n2-c2ccc(N(C)C)cc2)cc(OC)c1OC | 37.3 µM | 27.4 µM | > 60 µM | > 60 µM | 21% | 
COc1ccc(-n2c(SCc3ccc(F)cc3)nnc2-c2cc(OC)c(OC)c(OC)c2)cc1 | 35 µM | 50.7 µM | 38.7 µM | 35 µM |  | 
CCOC(=O)CSc1nnc(-c2cc(OC)c(OC)c(OC)c2)n1-c1ccc(N(C)C)cc1 | > 60 µM | 28.8 µM | > 60 µM | > 60 µM |  | 
COc1cc(-c2nnc(SCC(=O)c3ccc4ccccc4c3)n2-c2ccc(N(C)C)cc2)cc(OC)c1OC | 18.1 µM | > 60 µM | 54.5 µM | > 60 µM | 26% | 
CCSc1nnc(-c2cc(OC)c(OC)c(OC)c2)n1-c1ccc(OC)cc1 | 57.7 µM | > 60 µM | > 60 µM | > 60 µM |  | 
COc1ccc(NC(=O)CSc2nnc(-c3cc(OC)c(OC)c(OC)c3)n2-c2ccc(N(C)C)cc2)cc1 | 56.1 µM | 51.4 µM | > 60 µM | > 60 µM |  | 
COc1ccc(-n2c(SCc3ccc(C)cc3)nnc2-c2cc(OC)c(OC)c(OC)c2)cc1 | 56.5 µM | > 60 µM | 33.3 µM | 31.6 µM | 15% | 

SMILES | IC50 [1] | IC50 [2] | IC50 [3] | IC50 [4] | inhibition (Sus scrofa) | further results
COc1ccc(-n2c(SC)nnc2-c2cc(OC)c(OC)c(OC)c2)cc1 | > 60 µM | > 60 µM | > 60 µM | > 60 µM |  | 
COc1ccc(-n2c(SCC(=O)C3CC3)nnc2-c2cc(OC)c(OC)c(OC)c2)cc1 | 37.2 µM | > 60 µM | > 60 µM | > 60 µM | 36% | 
COc1ccc(-n2c(SCC(=O)c3ccc(F)cc3)nnc2-c2cc(OC)c(OC)c(OC)c2)cc1 | 58.2 µM | 42.5 µM | > 60 µM | 10.7 µM | 12% | 
COc1cc(-c2nnc(SCC(=O)C3CC3)n2-c2ccc(N(C)C)cc2)cc(OC)c1OC | 45.9 µM | > 60 µM | > 60 µM | > 60 µM |  | 
CCOC(=O)CSc1nnc(-c2cc(OC)c(OC)c(OC)c2)n1-c1ccc(OC)cc1 | > 60 µM | > 60 µM | > 60 µM | > 60 µM |  | 
COc1ccc(-n2c(SCC(=O)c3ccc(OC)c(O)c3)nnc2-c2cc(OC)c(OC)c(OC)c2)cc1 | > 60 µM | > 60 µM | > 60 µM | > 60 µM |  | 
COc1ccc(-n2c(SCc3ccccc3)nnc2-c2cc(OC)c(OC)c(OC)c2)cc1 | 34.1 µM | > 60 µM | 42.4 µM | > 60 µM | 16% | 
COc1ccc(-n2c(SCC(=O)c3ccc4ccccc4c3)nnc2-c2cc(OC)c(OC)c(OC)c2)cc1 | > 60 µM | 53.4 µM | > 60 µM | > 60 µM |  | 
COc1cc(-c2nnc(S)n2-c2ccc(N(C)C)cc2)cc(OC)c1OC | > 60 µM | > 60 µM | > 60 µM | > 60 µM |  | 
COc1cc(-c2nnc(SCC(=O)Nc3ccc(Cl)cc3)n2-c2ccc(N(C)C)cc2)cc(OC)c1OC | > 60 µM | > 60 µM | 39.3 µM | > 60 µM | 17% | 
COc1cc(-c2nnc(SCc3ccc(F)cc3)n2-c2ccc(N(C)C)cc2)cc(OC)c1OC | 46.5 µM | 44.3 µM | > 60 µM | 26.4 µM |  | 
COc1ccc(/C=C\c2cc(OC)c(OC)c(OC)c2)cc1O [COMBRETASTATIN A4] | 22 µM | 1.96 µM | 6.1 µM | 5.29 µM | 80% | 
COc1cc(-c2nnc(SC)n2-c2ccc(N(C)C)cc2)cc(OC)c1OC | > 60 µM | > 60 µM | > 60 µM | > 60 µM |  | 
COc1ccc(NC(=O)CSc2nnc(-c3cc(OC)c(OC)c(OC)c3)n2-c2ccc(OC)cc2)cc1 | 25.8 µM | 45.2 µM | > 60 µM | > 60 µM | 10% | 
COc1ccc(-n2c(SCC(=O)c3ccccc3)nnc2-c2cc(OC)c(OC)c(OC)c2)cc1 | > 60 µM | > 60 µM | > 60 µM | 16.2 µM |  | 
COc1ccc(CSc2nnc(-c3cc(OC)c(OC)c(OC)c3)n2-c2ccc(OC)cc2)cc1 | 40.3 µM | > 60 µM | 49.6 µM | 41.1 µM | 29% | 
